What all share (assay type): functional, cell-based
In experiment [1] the test system is COLO 205. The experiment can be described thus: Growth inhibition of human COLO205 cells after 48 hrs by MTT assay. The following applies: COLO 205, 48 h. Put shortly:
(§1)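 Cells were from ATCC and grown in RPMI-1640 with 10% fetal calf serum, antibiotics and L-glutamine. Growth was read by MTT after continuous compound exposure, against a DMSO vehicle control, up to a maximum of 100 µM. IC50 came from sigmoidal variable-slope dose–response curves. Triplicates were run in three independent experiments, reported as mean ± SD.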

Experiment [2] has as its system HepG2. The experiment in a line: Growth inhibition of human HepG2 cells after 48 hrs by MTT assay. Conditions: HepG2, 48 h. Put shortly: as §1
Experiment [3] deals with Peritoneal macrophage cell. The experiment in a line: Inhibition of nitric oxide production in LPS/IFN-gamma-stimulated BALB/c mouse peritoneal macrophages by Griess method. Put shortly: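 Murine peritoneal macrophages were stimulated with LPS (E. coli 055:B5) plus recombinant IFN-γ, and NO in the medium was measured with Griess reagent. Cell viability under the same conditions was checked by MTT. IC50 came from sigmoidal variable-slope dose–response curves. Triplicates were repeated three times (n = 9), reported as mean ± SD.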
For orientation: The Griess reaction detects nitrite, a stable product of nitric oxide.

The values that follow come from ChEMBL document CHEMBL1153079, “Synthesis and biological evaluation of 3',4',5'-trimethoxychalcone analogues as inhibitors of nitric oxide production and tumor cell proliferation” (Bioorg Med Chem, 2009).

A value given as a limit tells only on which side of the number the result lay.

Usually IC50 stands for the concentration that inhibits the measured activity by half. A higher IC50 goes with weaker potency.

With `COc1cc(C(=O)/C=C/c2ccc(C=O)cc2)cc(OC)c1OC`, the IC50 in experiment [1] is 68.8 µM; in experiment [2], over 100 µM; in experiment [3], over 50 µM.

On to `COc1cc(C(=O)/C=C/c2ccc(O)c(O)c2)cc(OC)c1OC`, for which the IC50 in experiment [1] came to 19.8 µM; in experiment [2], 14.9 µM; in experiment [3], 1.5 µM.

For the compound `COc1cc(/C=C/C(=O)c2cc(OC)c(OC)c(OC)c2)cc(OC)c1OC`, the figures for the IC50 in experiment [1], in experiment [2] and in experiment [3] were 19.2 µM, 19.6 µM and 2.8 µM, respectively.

As to `COc1ccc(/C=C/C(=O)c2cc(OC)c(OC)c(OC)c2)cc1OC`, the IC50 was over 100 µM in experiment [1], 20.3 µM in experiment [2] and 4.5 µM in experiment [3].

Regarding `COc1cc(C(=O)/C=C/c2ccc(O)cc2)cc(OC)c1OC`, the figures for the IC50 in experiment [1], in experiment [2] and in experiment [3] were 29.7 µM, 16 µM and 5 µM, respectively.

In the case of `COc1cccc(/C=C/C(=O)c2cc(OC)c(OC)c(OC)c2)c1`, the IC50 in experiment [1] came out at 2.2 µM; in experiment [2], 1.8 µM; in experiment [3] it was 0.3 µM.

Regarding `COc1ccc(/C=C/C(=O)c2cc(OC)c(OC)c(OC)c2)cc1`, the values for the IC50 in experiment [1], in experiment [2] and in experiment [3] were 46.4 µM, 49.5 µM and 7.6 µM, respectively.

On to `COc1cc(C(=O)/C=C/c2ccc(C)cc2)cc(OC)c1OC`, for which the IC50 in experiment [1] came out at 41.5 µM; in experiment [2], 52 µM; in experiment [3], 4.5 µM.

`COc1cc(C(=O)/C=C/c2ccc(N(C)C)cc2)cc(OC)c1OC`: the IC50 in experiment [1] worked out at 75 µM; in experiment [2], 30 µM; in experiment [3], 27 µM.

On to `COc1cc(/C=C/C(=O)c2cc(OC)c(OC)c(OC)c2)ccc1O`, for which the results for the IC50 in experiment [1], in experiment [2] and in experiment [3] were over 100 µM, over 100 µM and 0.3 µM, respectively.

Regarding `COc1cc(C(=O)/C=C/c2cccc(O)c2)cc(OC)c1OC`, the concentration for half-maximal inhibition (IC50) in experiment [1] came to 49 µM; in experiment [2], 94 µM; in experiment [3], 13.5 µM.

With `COc1cccc(/C=C/C(=O)c2cc(OC)c(OC)c(OC)c2)c1O`, the IC50 in experiment [1] turned out to be 13 µM; in experiment [2] it was 13.5 µM; in experiment [3], 3 µM.

Regarding `COc1cc(C(=O)/C=C/c2ccccc2C=O)cc(OC)c1OC`, the IC50 in experiment [1] is 88 µM; in experiment [2], over 100 µM; in experiment [3], 27 µM.

As to `COc1cc(C(=O)/C=C/c2ccc([N+](=O)[O-])cc2)cc(OC)c1OC`, the IC50 in experiment [1] was 43 µM; in experiment [2] it was over 100 µM; in experiment [3], 30 µM.

In the case of `COc1ccc(/C=C/C(=O)c2cc(OC)c(OC)c(OC)c2)c(OC)c1`, the IC50 in experiment [1] is 82.5 µM; in experiment [2], over 100 µM; in experiment [3] it was over 50 µM.

On to `COc1cc(C(=O)/C=C/c2cccc(C=O)c2)cc(OC)c1OC`, for which the values for the IC50 in experiment [1], in experiment [2] and in experiment [3] were 22.5 µM, over 100 µM and over 50 µM, respectively.

Turning to `COc1cccc(/C=C/C(=O)c2cc(OC)c(OC)c(OC)c2)c1OC`, the values for the IC50 in experiment [1], in experiment [2] and in experiment [3] were 13.2 µM, 11.5 µM and 2.4 µM, respectively.

`COc1cc(C(=O)/C=C/c2cc([N+](=O)[O-])ccc2O)cc(OC)c1OC`: the IC50 in experiment [1] was 76 µM; in experiment [2], over 100 µM; in experiment [3] it was 4.4 µM.

Turning to `COc1cc(OC)c(OC)cc1/C=C/C(=O)c1cc(OC)c(OC)c(OC)c1`, the IC50 in experiment [1] was 18.6 µM; in experiment [2], 16.1 µM; in experiment [3], 4.6 µM.

Regarding `COc1cc(C(=O)/C=C/c2cc(O)ccc2O)cc(OC)c1OC`, the 50% inhibitory concentration (IC50) in experiment [1] was over 100 µM; in experiment [2] it was over 100 µM; in experiment [3], over 50 µM.

Consider `COc1cc(C(=O)/C=C/c2ccc(Br)cc2)cc(OC)c1OC`, for which the figures for the IC50 in experiment [1], in experiment [2] and in experiment [3] were 22.5 µM, 80 µM and 20 µM, respectively.

Take `COc1cc(C(=O)/C=C/c2ccc(F)cc2)cc(OC)c1OC`: the IC50 in experiment [1] stood at 25.7 µM; in experiment [2], 22 µM; in experiment [3] it was 17.6 µM.

Consider `COc1ccc(/C=C/C(=O)c2cc(OC)c(OC)c(OC)c2)cc1O`, for which the figures for the IC50 in experiment [1], in experiment [2] and in experiment [3] were 11.2 µM, 10.6 µM and 1.3 µM, respectively.
